The source made the active and inactive calls. The rule behind the calls is not given here.
Columns and labels:
HL-60 [1] = assay: Induction of cell cycle arrest in human HL60 cells assessed as accumulation at subG1 phase at 3 uM after 48 hrs by propidium iodide staining based flow cytometry (reference value: 3.7 +/- 0.1%); assay type: functional
HL-60 [2] = assay: Induction of cell cycle arrest in human HL60 cells assessed as accumulation at G2/M phase at 3 uM after 24 hrs by propidium iodide staining based flow cytometry (reference value: 22.5 +/- 0.9%); assay type: functional
HL-60 [3] = assay: Increase in DR4 expression in human HL60 cells at 10 30 uM after 24 hrs by immunoblotting method; assay type: functional, cell-based
How it was run: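 HL-60 and U937 cells were treated with increasing concentrations for 24 h. Lysates were immunoblotted for TRAIL, DR4 and DR5.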

U-937 [4] = assay: Induction of cell cycle arrest in human U937 cells assessed as accumulation at subG1 phase at 10 uM after 24 hrs by propidium iodide staining based flow cytometry (reference value: 3.9 +/- 0.8%); assay type: functional
HL-60 [5] = assay: Induction of apoptosis in human HL60 cells at 30 uM after 24 hrs by propidium iodide staining based flow cytometry (reference value: 3.8 +/- 0.6%); assay type: functional
HL-60 [6] = assay: Induction of cell cycle arrest in human HL60 cells assessed as accumulation at G1 phase at 10 uM after 24 hrs by propidium iodide staining based flow cytometry (reference value: 53 +/- 1.1%); assay type: functional
HL-60 [7] = assay: Induction of cell cycle arrest in human HL60 cells assessed as accumulation at G2/M phase at 10 uM after 24 hrs by propidium iodide staining based flow cytometry (reference value: 22.5 +/- 0.9%); assay type: functional
HL-60 [8] = assay: Induction of apoptosis in human HL60 cells assessed as pro-caspase-9 processing at 3 and 10 uM after 6 to 24 hrs by immunoblotting method; assay type: functional, cell-based
How it was run: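 Kinetic and dose-response immunoblots. Cells were treated, harvested at the indicated times, and probed with antibodies that detect both procaspase-8/-9 and their cleaved fragments.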

U-937 [9] = assay: Induction of cell cycle arrest in human U937 cells assessed as accumulation at S phase at 1 uM after 12 hrs by propidium iodide staining based flow cytometry (reference value: 20.5 +/- 0.8%); assay type: functional
HL-60 [10] = assay: Induction of cell cycle arrest in human HL60 cells assessed as accumulation at G2/M phase at 10 uM after 12 hrs by propidium iodide staining based flow cytometry (reference value: 18.5 +/- 0.5%); assay type: functional
HL-60 [11] = assay: Induction of cell cycle arrest in human HL60 cells assessed as accumulation at G1 phase at 3 uM after 48 hrs by propidium iodide staining based flow cytometry (reference value: 60.4 +/- 0.4%); assay type: functional
HL-60 [12] = assay: Induction of cell cycle arrest in human HL60 cells assessed as accumulation at S phase at 10 uM after 12 hrs by propidium iodide staining based flow cytometry (reference value: 14.7 +/- 0.3%); assay type: functional
U-937 [13] = assay: Induction of apoptosis in human U937 cells assessed as pro-caspase-8 processing at 3 and 10 uM after 6 to 24 hrs by immunoblotting method; assay type: functional, cell-based
How it was run: (§1)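 Kinetic and dose-response experiment: cells were treated with the indicated concentrations and harvested at the indicated times. Pro-caspase-8 and -9 cleavage was detected by immunoblotting with antibodies that bind both the proenzyme and the cleaved fragments.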

HL-60 [14] = assay: Induction of cell cycle arrest in human HL60 cells assessed as accumulation at subG1 phase at 10 uM after 24 hrs by propidium iodide staining based flow cytometry (reference value: 3.4 +/- 0.3%); assay type: functional
HL-60 [15] = assay: Induction of cell cycle arrest in human HL60 cells assessed as accumulation at G1 phase at 10 uM after 12 hrs by propidium iodide staining based flow cytometry (reference value: 57.2 +/- 0.9%); assay type: functional
HL-60 [16] = assay: Induction of apoptosis in human HL60 cells in presence of 10 uM MEK1/2 inhibitor PD98059 after 24 hrs by propidium iodide staining based flow cytometry; assay type: functional
U-937 [17] = assay: Induction of cell cycle arrest in human U937 cells assessed as accumulation at subG1 phase at 1 uM after 12 hrs by propidium iodide staining based flow cytometry (reference value: 4.6 +/- 0.9%); assay type: functional
U-937 [18] = assay: Induction of apoptosis in human U937 cells assessed as pro-caspase-4 processing by Western blotting method; assay type: functional, cell-based
How it was run: (§2)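 Cells were exposed to a range of compound concentrations and harvested at 24 h. Lysates were immunoblotted for caspase proforms and cleaved forms, and for Bcl-2 family proteins.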

U-937 [19] = assay: Induction of cell cycle arrest in human U937 cells assessed as accumulation at subG1 phase at 3 uM after 24 hrs by propidium iodide staining based flow cytometry (reference value: 3.9 +/- 0.8%); assay type: functional
HL-60 [20] = assay: Induction of apoptosis in human HL60 cells assessed as pro-caspase-6 cleavage by Western blotting method; assay type: functional, cell-based; how it was run: as §2
MOLT-3 [21] = assay: Effect on Bcl-2 expression in human MOLT3 cells by Western blotting method; assay type: functional, cell-based; how it was run: as §2
HL-60 [22] = assay: Induction of cell cycle arrest in human HL60 cells assessed as accumulation at G2/M phase at 1 uM after 12 hrs by propidium iodide staining based flow cytometry (reference value: 18.5 +/- 0.5%); assay type: functional
MOLT-3 [23] = assay: Induction of apoptosis in human MOLT3 cells assessed as pro-caspase-6 cleavage by Western blotting method; assay type: functional, cell-based; how it was run: as §2
U-937 [24] = assay: Induction of cell cycle arrest in human U937 cells assessed as accumulation at S phase at 3 uM after 24 hrs by propidium iodide staining based flow cytometry (reference value: 18.6 +/- 0.3%); assay type: functional
HL-60 [25] = assay: Induction of apoptosis in human HL60 cells assessed as pro-caspase-4 processing by Western blotting method; assay type: functional, cell-based
U-937 [26] = assay: Induction of apoptosis in human U937 cells assessed as increase in caspase 9 activity using LEHD-pNA substrate at 10 uM after 24 hrs; assay type: functional, cell-based
How it was run: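 Cells were given 10 µM for 24 h. Lysates were assayed for cleavage of DEVD-pNA (caspase-3/7), IETD-pNA (caspase-8) and LEHD-pNA (caspase-9). Results are expressed as fold over control, from three independent experiments in triplicate.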

HL-60 [27] = assay: Reduction in Bid expression in human HL60 cells by Western blotting method; assay type: functional, cell-based
How it was run: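 Cells (HL-60, Molt-3 or U937) were incubated with increasing concentrations of compound and harvested at 24 h. Cell lysates were then immunoblotted for Bid and other Bcl-2 family members.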

U-937 [28] = assay: Induction of apoptosis in human U937 cells assessed as pro-caspase-3 cleavage by Western blotting method; assay type: functional, cell-based; how it was run: as §2
HL-60 [29] = assay: Induction of cell cycle arrest in human HL60 cells assessed as accumulation at subG1 phase at 3 uM after 12 hrs by propidium iodide staining based flow cytometry (reference value: 6.1 +/- 0.5%); assay type: functional
HL-60 [30] = assay: Induction of cell cycle arrest in human HL60 cells assessed as accumulation at G2/M phase at 1 uM after 24 hrs by propidium iodide staining based flow cytometry (reference value: 22.5 +/- 0.9%); assay type: functional
U-937 [31] = assay: Induction of apoptosis in human U937 cells assessed as pro-caspase-9 processing at 3 and 10 uM after 6 to 24 hrs by immunoblotting method; assay type: functional, cell-based; how it was run: as §1
U-937 [32] = assay: Induction of cell cycle arrest in human U937 cells assessed as accumulation at S phase at 3 uM after 48 hrs by propidium iodide staining based flow cytometry (reference value: 18.9 +/- 0.2%); assay type: functional

Structure (SMILES): O=c1c(O)c(-c2ccc(Br)cc2)oc2ccccc12
- Activity (HL-60 [1]): 14.3%
- Activity (HL-60 [2]): 21.8%
- Activity (HL-60 [3]): Active
- Activity (U-937 [4]): 13.8%
- Activity (HL-60 [5]): 51.8%
- Activity (HL-60 [6]): 37.3%
- Activity (HL-60 [7]): 12.6%
- Activity (HL-60 [8]): Active
- Activity (U-937 [9]): 21.5%
- Activity (HL-60 [10]): 13.4%
- Activity (HL-60 [11]): 40.4%
- Activity (HL-60 [12]): 15.9%
- Activity (U-937 [13]): Active
- Activity (HL-60 [14]): 20.4%
- Activity (HL-60 [15]): 58.2%
- fold change (FC) (HL-60 [16]): 2
- Activity (U-937 [17]): 3.3%
- Activity (U-937 [18]): Active
- Activity (U-937 [19]): 5.5%
- Activity (HL-60 [20]): Active
- Activity (MOLT-3 [21]): inactive
- Activity (HL-60 [22]): 19.4%
- Activity (MOLT-3 [23]): Active
- Activity (U-937 [24]): 24.7%
- Activity (HL-60 [25]): Active
- Activity (U-937 [26]): Active
- Activity (HL-60 [27]): Active
- Activity (U-937 [28]): inactive
- Activity (HL-60 [29]): 6.3%
- Activity (HL-60 [30]): 22.5%
- Activity (U-937 [31]): Active
- Activity (U-937 [32]): 21.2%
